Bioassay records from PubChem.
Most compounds without a hit are left out; they make up all but 2.2% or so of the library.
PfGluPho inh: PfG6PD (Plasmodium falciparum) enzyme inhibition. PfGluPho enzyme, NADPH resazurin-diaphorase fluorescence. inhibition, % at 20 µM. actives 0.78% (n = 350,000);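 active = inhibition reaching at least a set limit at 20 µM in the primary screen, cut at about 59% in these data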
PfM18AAP inh: blocks P. falciparum M18 aspartyl aminopeptidase. recombinant PfM18AAP, H-Glu-NHMec fluorogenic cleavage. actives 1.2% (n = 290,000). inhibition, % at 7.35 µM;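 active = inhibition above the campaign mean inhibition over all tested compounds plus 3 SD, cut at about 28% in these data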
Neddylation inh: blocks human cullin neddylation | P61081+Q13564 | TR-FRET cullin neddylation, biochemical | inhibition, % at 25 µM | actives 0.58% (n = 360,000); in the data active = inhibition above about 36%
Target sequence (P61081 whole entry, looked up): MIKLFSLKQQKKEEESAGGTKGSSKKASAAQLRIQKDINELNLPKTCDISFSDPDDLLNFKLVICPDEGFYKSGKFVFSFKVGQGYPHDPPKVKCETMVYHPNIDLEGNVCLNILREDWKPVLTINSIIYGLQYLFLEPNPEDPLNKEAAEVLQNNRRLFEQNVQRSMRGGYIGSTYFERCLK
Target sequence (Q13564 whole entry, looked up): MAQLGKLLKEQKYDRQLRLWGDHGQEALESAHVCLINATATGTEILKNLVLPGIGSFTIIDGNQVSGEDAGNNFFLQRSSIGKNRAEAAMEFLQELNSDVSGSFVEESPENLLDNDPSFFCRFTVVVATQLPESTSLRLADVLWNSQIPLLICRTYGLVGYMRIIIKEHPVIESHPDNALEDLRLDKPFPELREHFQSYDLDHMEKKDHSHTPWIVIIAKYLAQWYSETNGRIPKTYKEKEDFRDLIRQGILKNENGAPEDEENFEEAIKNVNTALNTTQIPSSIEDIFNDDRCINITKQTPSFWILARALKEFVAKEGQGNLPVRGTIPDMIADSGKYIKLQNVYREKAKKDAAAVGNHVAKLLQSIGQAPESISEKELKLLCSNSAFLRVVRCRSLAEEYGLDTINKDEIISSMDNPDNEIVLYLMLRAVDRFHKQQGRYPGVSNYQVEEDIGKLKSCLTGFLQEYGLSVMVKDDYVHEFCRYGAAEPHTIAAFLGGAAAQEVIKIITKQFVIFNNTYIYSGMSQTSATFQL
HKDC1 inhibitor: blocks human hexokinase HKDC1 activity. inhibition, % at 20 µM. Q2TB90. recombinant HKDC1, G6PDH/diaphorase resazurin coupled fluorescence. actives 0.16% (n = 340,000). AID 493160;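 active = inhibition above about 35% when tested at 20 µM, limit read from the data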
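Assay system: recombinant HKDC1 hexokinase; detection: coupled resazurin fluorescence, excitation 525 nm, emission 613 nm; benchmarks: DMSO-plus-enzyme-mix negative control, buffer-substituted positive control; compound dosing: single 20 µM dose; schedule: 90 min at room temperature in dark; also added: glucose plus 1 mM ATP as hexokinase substrates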
Neddyl conf: cullin neddylation inhibition, confirmation | shares compounds with Neddylation inh | TR-FRET cullin neddylation biochemical assay | calls only at 25 µM | actives 13% (n = 1,800) | AID 652217; in the data active = inhibition above about 40%;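 note: neddylation substrate is the cullin 1 ring ligase complex with SKP2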
Hits are given with their value; - = inactive; . = no result given; + = active, no number.

SMILES | PfGluPho inh | PfM18AAP inh | Neddylation inh | HKDC1 inhibitor | Neddyl conf
COCCCNC(=O)/C(C#N)=C/c1c(N2CCN(c3ccccc3)CC2)nc2ccccn2c1=O | - | - | 62 | - | +
COc1ccccc1/C=N/NC(=O)c1ccccc1NS(=O)(=O)c1ccc(C)cc1 | - | - | 51.5 | - | .
O=C(c1cc(-c2ccccc2)nc2ccccc12)N1CCN(C2CCS(=O)(=O)C2)CC1 (stereo not given) | - | . | - | - | .
COc1cccc(Nc2ccccc2C(=O)O)c1 | - | - | - | - | .
COc1ccc(C(=O)NC(=S)NNC(=O)[C@H]2C[C@@H]2c2ccccc2)cc1OC | - | - | 39 | - | -
Nc1ccc(C(=O)N/N=C/c2cn(Cc3ccccc3)c3ccccc23)cc1 | - | - | 41 | - | -
CCN(CC)c1ccc(/C=N/NC(=O)c2cccc(N3CCCC3=O)c2)cc1 | - | - | 57 | - | .
O=C(NNC(=O)c1cncc(Br)c1)c1ccncc1 | - | . | - | - | .
CCN(CC)CCNC(=O)c1nn(-c2ccc(C)cc2)c(=O)c2c1c1ccccc1n2C | - | - | 42.5 | - | -
O=C(NCCCc1ccccc1)c1ccccc1O | - | - | 42 | - | -
O=C(CCCC(=O)N(CC(=O)NC1CCCCC1)c1ccccc1F)Nc1ccccn1 | - | - | - | - | .
CCOC(=O)N1CCN(C2=C(NS(=O)(=O)c3ccc(C)cc3)C(=O)c3ccccc3C2=O)CC1 | - | 31 | - | - | .
Cc1[nH]n(-c2ccccc2)c(=S)c1C=Nc1ccc([N+](=O)[O-])cc1 | 98 | 51 | - | - | .
Cc1cc(C)c2nc(NNC(=O)c3ccc(S(=O)(=O)N4CC(C)CC(C)C4)cc3)sc2c1 (stereo not given) | - | 29 | - | - | .
O=C1CCCC2=C1C(c1ccco1)Nc1ccc3ccccc3c12 (stereo not given) | - | - | 54 | - | .
O=C(NC(Nc1nc2ccccc2s1)(C(F)(F)F)C(F)(F)F)c1ccccc1 | - | - | - | - | .
Cc1cc(C)c(C#N)c(SCC(O)COc2ccc(Br)cc2)n1 (stereo not given) | - | - | - | - | .
CN(C)c1ccc(NC(=O)C(=O)C2C(=O)Nc3ccccc32)cc1 (stereo not given) | - | - | - | - | .
O=C(c1coc(=O)c(Br)c1)N1CCC(C(O)(c2ccccc2)c2ccccc2)CC1 | - | - | 44.8 | - | .
O=C(Nc1ccc(Cl)cc1Cl)NC1CCN(S(=O)(=O)c2ccc(F)cc2)CC1 | - | - | - | - | .
Cc1ccc2[nH]c3c(=O)n(CC(=O)N4CC(C)CC(C)C4)ncc3c2c1 (stereo not given) | - | - | - | - | .
O=C1CSC(=S)N1N=Cc1cccc2ccccc12 | - | . | - | - | .
CC(Sc1nc2ccccc2c(=O)n1CCc1ccc(S(N)(=O)=O)cc1)C(=O)NC(N)=O (stereo not given) | - | - | - | - | .
N=c1c(C(=O)NCc2ccc(F)cc2)cc2c(=O)n3ccccc3nc2n1Cc1ccco1 | - | - | 52 | - | .
O=C(O)CCCCCn1c(SCC(=O)N2CCCC2)nc2ccsc2c1=O | - | - | - | - | .
SMILES | PfGluPho inh | PfM18AAP inh | Neddylation inh | HKDC1 inhibitor | Neddyl conf
COc1cccc(/C=N/NC(=O)C(=O)N/N=C/c2cccc(OC)c2OC)c1OC | - | - | - | - | .
COc1cc(S(C)=O)ccc1-c1nc2ncccc2[nH]1 (stereo not given) | - | . | . | - | .
COC(=O)C1=C(C)Nc2sc(C(N)=O)c(N)c2C1c1ccncc1 (stereo not given) | - | - | 41.9 | - | -
Cn1c(=O)c2nc(-c3ccccc3)c(-c3ccccc3)nc2n(C)c1=O | - | . | 52 | - | -
CCOc1cc(NC(=O)C2CC2)c(OCC)cc1NC(=O)c1ccccc1OCC | - | - | 49.9 | - | .
CCN(CC)CCCNC(=O)c1cc2c(=O)n(C)c3ccccc3c2n1C | - | - | 41.5 | - | -
CC1CCCCC12NC(=O)N(CC(=O)Nc1ccc(N3CCCCC3)cc1)C2=O (stereo not given) | - | . | - | - | .
CCN(CC)c1ccc(NC(=O)c2ccc(NC(=O)C3CCCO3)cc2)c(C)c1 (stereo not given) | - | 31 | - | - | .
COCCCNC(=O)/C(C#N)=C/c1c(N2CCN(c3ccc(OC)cc3)CC2)nc2c(C)cccn2c1=O | - | - | 55 | - | -
CCOC(=O)C1=C(C)NC(C)=C(C(=O)OCC)C1C(=O)OCC(=O)N(C)Cc1ccccc1 | - | . | 40.3 | - | -
CC(C)(C)NC(=O)COC(=O)c1snc(C(=O)NC2CCCCC2)c1N | - | - | - | - | .
COc1ccc2oc(=O)c(C(=O)NCCc3ccc(OC)c(OC)c3)cc2c1 | - | - | 48 | - | -
O=C(NC1CCC(O)CC1)C1CCN(S(=O)(=O)c2c(Cl)cccc2Cl)CC1 (stereo not given) | - | . | - | - | .
COc1ccccc1NS(=O)(=O)c1ccc(C(=O)NCCCN2CCOCC2)cc1 | - | . | - | - | .
COc1ccc(OC)c(C(=O)COC(=O)c2[nH]c(C)c(C(C)=O)c2C)c1 | - | . | - | - | .
Cc1ccc2oc(-c3ccco3)cc(=O)c2c1 | - | - | 45.5 | - | +
COc1cc(CNn2c(C)n[nH]c2=S)cc(Cl)c1OCc1ccc(F)cc1 | - | - | - | - | .
Cc1ccc(S(=O)(=O)N2CCN(CC(=O)Nc3ccnn3C3CCCC3)CC2)cc1 | - | . | - | - | .
O=C(CCc1ccccc1)NC1CCS(=O)(=O)C1 (stereo not given) | - | . | - | - | .
COc1cc(/C=C/C(=O)Nc2ccc(N3CCCCC3)c(S(=O)(=O)Nc3ccccc3Cl)c2)cc(OC)c1OC | - | - | 42 | - | -
COC(=O)c1ccccc1NC(=O)NCC1CCCO1 (stereo not given) | - | - | 44 | - | -
COc1ccc(CCC(=O)OCC(=O)N(C)c2c(N)n(Cc3ccccc3)c(=O)[nH]c2=O)cc1 | - | . | - | - | .
O=S(=O)(Nc1nc2ccccc2nc1N1CCc2ccccc2C1)c1ccc(Br)cc1 | - | - | 61 | - | .
CCOC(=O)N1CCN(C(=O)C2CCC(=O)N(CCCc3ccccc3)C2)CC1 (stereo not given) | - | - | - | - | .
Cc1ccnc(N2C(=O)c3cccc4c([N+](=O)[O-])ccc(c34)C2=O)c1 | - | - | 45 | - | .
SMILES | PfGluPho inh | PfM18AAP inh | Neddylation inh | HKDC1 inhibitor | Neddyl conf
CCCN(CCC)CCCNC(=O)c1cn(CCOC)c(=O)c2c1c1ccccc1n2C | - | - | 38.3 | - | -
Cc1cccc(NC(=O)NNS(=O)(=O)c2ccc(F)cc2)c1 | - | - | - | - | .
O=S(=O)(Nc1nc2ccccc2nc1N1CCc2ccccc2C1)c1ccc(Cl)cc1 | - | - | - | - | .
CC(C)(C)c1ccc(C(=O)N2CCC2(C)C(=O)NCc2cccc3ccccc23)cc1 (stereo not given) | . | . | - | . | .
COc1cccc2[nH]c3c(N4CCCCC4)ncnc3c12 | - | - | 45 | - | .
COc1ccc(-c2csc(NC(=O)c3cc(C)oc3C)n2)cc1OC | - | - | - | - | .
COc1ccccc1CN(C)C(=O)c1cccc(S(=O)(=O)N2CCc3ccccc3C2)c1 | - | . | - | - | .
Cc1ccccc1OCC(=O)NCCS(=O)(=O)N1CCN(c2ccc(F)cc2)CC1 | - | . | - | - | .
CCOCCCNC(=O)c1ccc2c(c1)N(Cc1ccccc1)C(=O)CS2=O (stereo not given) | - | 28 | - | - | .
O=C(COC(=O)c1ccccc1O)Nc1cc(S(=O)(=O)N2CCCCCC2)ccc1Cl | - | . | 49 | - | .
O=C(Nc1ccnn1C1CCN(Cc2ccc(C#CCCO)cc2)CC1)c1cccc(F)c1 | - | - | - | - | .
